Values after ≈ are worked out from the molar mass of the structure shown. Bounds are passed on as bounds.

Experiment [1] has as its system Bacillus subtilis. Description: Antibacterial activity against Bacillus subtilis at 1 ug/disk after 24 hrs by agar-plate diffusion assay. It is filed as functional. To be noted: read-out: IZ. The procedure, abridged:
(§1)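 Paper disks loaded with compound (acetone solution), 0.1 to 10 µg/disk, placed on agar plates inoculated with B. subtilis. Incubated 37 °C for 24 h, then read for zones of inhibition. All materials sterilized at 121 °C for 20 min before and after testing.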

In experiment [2] the test system is Bacillus subtilis. Nature of the experiment: Antibacterial activity against Bacillus subtilis at 5 ug/disk after 24 hrs by agar-plate diffusion assay. The class given is functional. To be noted: read-out: IZ. The procedure, abridged:
as §1

Experiment [3] relates to Bacillus subtilis. Description: Antibacterial activity against Bacillus subtilis at 0.1ug/disk after 24 hrs by agar-plate diffusion assay. Particulars: read-out: IZ. It is filed as functional. The procedure, abridged: as §1
Experiment [4] in a line: Cytotoxicity against rat NBT-T2 cells by MTT method. It is filed as cell-based. The procedure, abridged:
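Rat bladder epithelial NBT-T2 cells exposed to compound. Viability read by MTT, and IC50 values derived from it.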
A general note: Tetrazolium assays rely on reduction of a dye to a coloured formazan, in cell work by metabolically active cells.

The subject of experiment [5] is Bacillus subtilis. Description: Antibacterial activity against Bacillus subtilis at 10 ug/disk after 24 hrs by agar-plate diffusion assay. To be noted: read-out: IZ. It is filed as functional. In outline: as §1

For orientation: IC50 means the point on the concentration scale where inhibition reaches its midpoint. For the compound `Oc1c(Br)cc(Br)cc1Oc1c(Br)cc(Br)c(Br)c1O`, the zone of inhibition at 1 µg/disc in experiment [1] was determined as 7 mm. The zone of inhibition at 5 µg/disc in experiment [2] was found to be 8 mm. Further, the zone of inhibition at 0.1 µg/disc in experiment [3] came out at 0 mm. Further, the IC50 in experiment [4] is over 15 µg/mL. Moreover, the zone of inhibition at 10 µg/disc in experiment [5] was found to be 10 mm.

As to `COc1c(Br)cc(Br)cc1Oc1c(Br)c(Br)c(Br)c(Br)c1OC`, the zone of inhibition at 1 µg/disc in experiment [1] amounted to 0 mm. The zone of inhibition at 5 µg/disc in experiment [2] came to 0 mm. In experiment [3], the zone of inhibition at 0.1 µg/disc is 0 mm. Besides, the zone of inhibition at 10 µg/disc in experiment [5] was determined as 0 mm.

For the compound `Oc1cc(Br)c(Br)c(Br)c1Oc1cc(Br)cc(Br)c1O`, in experiment [1], the zone of inhibition at 1 µg/disc was 10 mm. Moreover, the zone of inhibition at 5 µg/disc in experiment [2] was determined as 13 mm. Besides, the zone of inhibition at 0.1 µg/disc in experiment [3] came out at 7 mm. In experiment [4], this compound displayed a half-maximal inhibitory concentration (IC50) of over 15 µg/mL. The zone of inhibition at 10 µg/disc in experiment [5] was 16 mm.

Consider `Oc1c(Br)cc(Br)cc1Oc1c(O)c(Br)c(Br)c(Br)c1Br`, for which the zone of inhibition at 1 µg/disc in experiment [1] came out at 7 mm. For the same compound, the zone of inhibition at 5 µg/disc in experiment [2] turned out to be 12 mm. Further, the zone of inhibition at 0.1 µg/disc in experiment [3] worked out at 6 mm. For the same compound, the IC50 in experiment [4] is over 15 µg/mL. Further, in experiment [5], the zone of inhibition at 10 µg/disc came out at 12 mm.

As for `COc1cc(Br)c(Br)c(Br)c1Oc1cc(Br)cc(Br)c1OC`, in experiment [1], the zone of inhibition at 1 µg/disc is 0 mm. The zone of inhibition at 5 µg/disc in experiment [2] was determined as 0 mm. Moreover, the zone of inhibition at 0.1 µg/disc in experiment [3] was found to be 0 mm. The zone of inhibition at 10 µg/disc in experiment [5] came to 0 mm.

On to `Oc1ccc(Br)cc1Oc1c(O)ccc(Br)c1Br`, for which the zone of inhibition at 1 µg/disc in experiment [1] was determined as 13 mm. The zone of inhibition at 5 µg/disc in experiment [2] was 16 mm. In addition, in experiment [3], the zone of inhibition at 0.1 µg/disc was 7 mm. This compound registered an IC50 in experiment [4] of over 15 µg/mL. The zone of inhibition at 10 µg/disc in experiment [5] worked out at 18 mm.

Take `COc1c(Br)cc(Br)cc1Oc1c(Br)ccc(Br)c1OC`: the zone of inhibition at 1 µg/disc in experiment [1] was 0 mm. In addition, the zone of inhibition at 5 µg/disc in experiment [2] was 0 mm. In experiment [3], the zone of inhibition at 0.1 µg/disc was 0 mm. In experiment [5], the zone of inhibition at 10 µg/disc amounted to 0 mm.

Regarding `Oc1c(Br)cccc1Oc1cc(Br)c(Br)c(Br)c1O`, in experiment [1], the zone of inhibition at 1 µg/disc was 0 mm. Besides, the zone of inhibition at 5 µg/disc in experiment [2] is 8 mm. Further, the zone of inhibition at 0.1 µg/disc in experiment [3] was found to be 0 mm. The compound also yielded an IC50 in experiment [4] of over 15 µg/mL. For the same compound, in experiment [5], the zone of inhibition at 10 µg/disc stood at 13 mm.

In the case of `COc1c(Br)cc(Br)cc1Oc1c(Br)cc(Br)c(Br)c1O`, the zone of inhibition at 1 µg/disc in experiment [1] turned out to be 11 mm. Further, in experiment [2], the zone of inhibition at 5 µg/disc stood at 14 mm. Moreover, the zone of inhibition at 0.1 µg/disc in experiment [3] stood at 6 mm. In addition, the zone of inhibition at 10 µg/disc in experiment [5] is 14 mm.

Turning to `Oc1cc(Br)cc(Br)c1Oc1cc(Br)cc(Br)c1O`, the zone of inhibition at 1 µg/disc in experiment [1] worked out at 0 mm. Further, in experiment [2], the zone of inhibition at 5 µg/disc is 16 mm. In addition, in experiment [3], the zone of inhibition at 0.1 µg/disc worked out at 0 mm. The IC50 in experiment [4] was over 15 µg/mL. Moreover, the zone of inhibition at 10 µg/disc in experiment [5] was determined as 18 mm.

With `COc1c(Br)c(Br)c(Br)c(Br)c1Oc1cc(Br)cc(Br)c1O`, the zone of inhibition at 1 µg/disc in experiment [1] turned out to be 0 mm. In addition, in experiment [2], the zone of inhibition at 5 µg/disc stood at 0 mm. For the same compound, the zone of inhibition at 0.1 µg/disc in experiment [3] came to 0 mm. Moreover, the zone of inhibition at 10 µg/disc in experiment [5] worked out at 0 mm.

As for `Oc1ccc(Br)cc1Oc1cc(Br)cc(Br)c1O`, the zone of inhibition at 1 µg/disc in experiment [1] came to 6 mm. Moreover, the zone of inhibition at 5 µg/disc in experiment [2] came to 8 mm. The zone of inhibition at 0.1 µg/disc in experiment [3] was determined as 6 mm. The compound also showed a half-inhibitory concentration (IC50) in experiment [4] of over 15 µg/mL. Also, the zone of inhibition at 10 µg/disc in experiment [5] came to 11 mm.

Regarding `Oc1ccc(Br)cc1Oc1c(O)c(Br)cc(Br)c1Br`, the zone of inhibition at 1 µg/disc in experiment [1] was found to be 8 mm. Also, the zone of inhibition at 5 µg/disc in experiment [2] turned out to be 16 mm. Moreover, the zone of inhibition at 0.1 µg/disc in experiment [3] came to 7 mm. The compound also came in with an IC50 in experiment [4] of over 15 µg/mL. For the same compound, in experiment [5], the zone of inhibition at 10 µg/disc worked out at 17 mm.

`COc1cc(Br)c(Br)c(Br)c1Oc1cc(Br)cc(Br)c1O`: the zone of inhibition at 1 µg/disc in experiment [1] was 0 mm. In experiment [2], the zone of inhibition at 5 µg/disc was 0 mm. In addition, the zone of inhibition at 0.1 µg/disc in experiment [3] is 0 mm. The zone of inhibition at 10 µg/disc in experiment [5] was found to be 0 mm.

For `COc1c(Br)cc(Br)cc1Oc1ccc(Br)cc1Br`, the zone of inhibition at 1 µg/disc in experiment [1] was 0 mm. Further, in experiment [2], the zone of inhibition at 5 µg/disc amounted to 0 mm. For the same compound, the zone of inhibition at 0.1 µg/disc in experiment [3] amounted to 0 mm. Further, the zone of inhibition at 10 µg/disc in experiment [5] came to 0 mm.

With `COc1ccc(Br)cc1Oc1c(OC)ccc(Br)c1Br`, the zone of inhibition at 1 µg/disc in experiment [1] was 0 mm. Besides, the zone of inhibition at 5 µg/disc in experiment [2] is 0 mm. Also, the zone of inhibition at 0.1 µg/disc in experiment [3] came out at 0 mm. Further, the zone of inhibition at 10 µg/disc in experiment [5] stood at 0 mm.

As for `COc1c(Br)cc(Br)cc1Oc1c(O)cc(Br)c(Br)c1Br`, the zone of inhibition at 1 µg/disc in experiment [1] came to 9 mm. The zone of inhibition at 5 µg/disc in experiment [2] came out at 10 mm. In addition, the zone of inhibition at 0.1 µg/disc in experiment [3] was 6 mm. Moreover, in experiment [4], the IC50 stood at 2.8 µg/mL (≈ 4.58 µM). Besides, in experiment [5], the zone of inhibition at 10 µg/disc amounted to 10 mm.

On to `COc1c(Br)cc(Br)cc1Oc1c(Br)cc(Br)c(Br)c1OC`, for which, in experiment [1], the zone of inhibition at 1 µg/disc was 0 mm. Besides, the zone of inhibition at 5 µg/disc in experiment [2] came to 0 mm. Moreover, the zone of inhibition at 0.1 µg/disc in experiment [3] came out at 0 mm. In addition, the zone of inhibition at 10 µg/disc in experiment [5] was 0 mm.

On to `Oc1cc(Br)ccc1Oc1cc(Br)cc(Br)c1O`, for which, in experiment [1], the zone of inhibition at 1 µg/disc came out at 0 mm. For the same compound, the zone of inhibition at 5 µg/disc in experiment [2] stood at 7 mm. Moreover, the zone of inhibition at 0.1 µg/disc in experiment [3] amounted to 0 mm. It took 8.5 µg/mL (≈ 19.4 µM) to reach half-maximal inhibition in experiment [4] (IC50). Besides, the zone of inhibition at 10 µg/disc in experiment [5] is 13 mm.

Regarding `COc1cc(Br)cc(Br)c1Oc1cc(Br)cc(Br)c1OC`, the zone of inhibition at 1 µg/disc in experiment [1] turned out to be 0 mm. Also, the zone of inhibition at 5 µg/disc in experiment [2] was determined as 0 mm. Also, in experiment [3], the zone of inhibition at 0.1 µg/disc turned out to be 0 mm. For the same compound, the zone of inhibition at 10 µg/disc in experiment [5] was 0 mm.

As for `COc1c(Br)cc(Br)c(Br)c1Oc1cc(Br)cc(Br)c1O`, the zone of inhibition at 1 µg/disc in experiment [1] is 7 mm. In addition, the zone of inhibition at 5 µg/disc in experiment [2] was 10 mm. The zone of inhibition at 0.1 µg/disc in experiment [3] stood at 6 mm. Moreover, the zone of inhibition at 10 µg/disc in experiment [5] is 13 mm.

As to `Brc1cc(Br)c2c(c1)Oc1c(Br)c(Br)c(Br)c(Br)c1O2`, the zone of inhibition at 1 µg/disc in experiment [1] worked out at 12 mm. Also, in experiment [2], the zone of inhibition at 5 µg/disc turned out to be 13 mm. In experiment [3], the zone of inhibition at 0.1 µg/disc stood at 7 mm. The compound also returned an IC50 in experiment [4] of over 15 µg/mL. The zone of inhibition at 10 µg/disc in experiment [5] was 14 mm.

As to `Oc1c(Br)cc(Br)cc1Oc1c(Br)ccc(Br)c1O`, the zone of inhibition at 1 µg/disc in experiment [1] was found to be 13 mm. The zone of inhibition at 5 µg/disc in experiment [2] stood at 20 mm. The zone of inhibition at 0.1 µg/disc in experiment [3] was found to be 7 mm. The compound also displayed an IC50 in experiment [4] of over 15 µg/mL. The zone of inhibition at 10 µg/disc in experiment [5] was 20 mm.

Turning to `COc1c(Br)c(Br)cc(Br)c1Oc1cc(Br)cc(Br)c1O`, the zone of inhibition at 1 µg/disc in experiment [1] amounted to 9 mm. In addition, in experiment [2], the zone of inhibition at 5 µg/disc is 9 mm. In addition, in experiment [3], the zone of inhibition at 0.1 µg/disc was 6 mm. Also, the zone of inhibition at 10 µg/disc in experiment [5] is 9 mm.

On to `Oc1ccccc1Oc1c(O)cc(Br)cc1Br`, for which, in experiment [1], the zone of inhibition at 1 µg/disc came out at 8 mm. Moreover, the zone of inhibition at 5 µg/disc in experiment [2] came to 10 mm. For the same compound, in experiment [3], the zone of inhibition at 0.1 µg/disc is 6 mm. For the same compound, in experiment [4], the IC50 was over 15 µg/mL. For the same compound, the zone of inhibition at 10 µg/disc in experiment [5] is 14 mm.

On to `COc1c(Br)cc(Br)cc1Oc1c(O)c(Br)c(Br)c(Br)c1Br`, for which the zone of inhibition at 1 µg/disc in experiment [1] came to 10 mm. Also, the zone of inhibition at 5 µg/disc in experiment [2] came to 10 mm. In experiment [3], the zone of inhibition at 0.1 µg/disc was 0 mm. In addition, in experiment [4], the 50% inhibitory concentration (IC50) is over 15 µg/mL. Also, the zone of inhibition at 10 µg/disc in experiment [5] was determined as 13 mm.

For the compound `COc1ccc(Br)cc1Oc1c(Br)c(Br)cc(Br)c1OC`, the zone of inhibition at 1 µg/disc in experiment [1] amounted to 0 mm. Also, in experiment [2], the zone of inhibition at 5 µg/disc is 0 mm. Further, in experiment [3], the zone of inhibition at 0.1 µg/disc was 0 mm. Further, the zone of inhibition at 10 µg/disc in experiment [5] was determined as 0 mm.

(Values after ChEMBL document CHEMBL1142942, “Polybrominated diphenyl ethers from the Indonesian sponge Lamellodysidea herbacea” (J Nat Prod, 2007).)
